# Measured values of several laboratories.
# Lines come from different studies, so protocols differ.
# Target: Ephrin type-A receptor 2 (EPHA2, Homo sapiens, UniProt P29317)
SMILES,test,setting,measurement,value
Nc1ncc(-c2nc(N3CCOCC3)nc(N3CCOCC3)n2)c(C(F)F)n1,"cell-free assay, competition with immobilised ligand",10 µM,remaining binding,94%
Cn1cc(-c2cc(F)cc(N3CCn4c(cc5c4CCCC5)C3=O)c2CO)cc(Nc2ccc(N3CCN(C4COC4)CC3)cn2)c1=O,"enzyme activity, inhibitor",0.1 µM,inhibition,-1%
COc1ncccc1-c1cnn2ccc(N3CCN(C(=O)OC(C)C)CC3)nc12,"binding, competition with immobilised ligand",1 µM,remaining binding,79%
Cn1cc(-c2cccc(N3CCc4c(sc5c4CC(C)(C)C5)C3=O)c2CO)cc(Nc2ccncn2)c1=O,"enzyme activity, inhibitor",1 µM,inhibition,16%
O=c1[nH]c2ccccc2n1C1CCN(Cc2ccc(-c3[nH]c4cc5ncnc5cc4nc3-c3ccccc3)cc2)CC1,cell-free assay,0.5 µM,remaining signal,103%
N#CC1(c2ccccn2)CCN(Cc2cc(C(=O)O)c(=O)n3ccccc23)CC1,"cell-free assay, competition with immobilised ligand",1 µM,remaining binding,83%
COc1cc(Nc2ncc(F)c(Nc3ccc4c(n3)NC(=O)C(C)(C)O4)n2)cc(OC)c1OC,"binding, competition with immobilised ligand",10 µM,inhibition,90%
CC(C)(C)c1cc(C=C(C#N)C#N)cc(Br)c1O,"enzyme activity, inhibitor",0.5 µM,remaining activity,105%
Cn1cncc1[C@@](O)(COc1ccc(C#N)cc1-c1ccc(OC(F)(F)F)cc1)c1ccc(C#N)cc1,"cell-free assay, competition with immobilised ligand",1 µM,remaining binding,89%
Cc1nn(C)cc1-c1nc2c(N3CCN(Cc4ccc(Cl)cc4)CC3)c(Cl)cnc2[nH]1,"binding, competition with immobilised ligand",1 µM,remaining binding,100%
